As usually defined, the IC50 is the concentration needed to halve the response being measured.

The record followed here is PMC12650307 (RSC Advances, 2025).

One assay concerns the target CDK2 (Homo sapiens, UniProt P24941). Kind of assay: In vitro CDK2 enzyme inhibition. Type of assay: biochemical.
The subject of the next assay is HepG2 cells. Kind of assay: MTT cytotoxicity assay, HepG2. The assay is classed as cell-based. To be noted: Homo sapiens, HepG2, 48 h, read-out: IC50 HepG2. A general note: Tetrazolium dyes change colour on reduction, which living cells bring about.
The subject of assay [1] is MCF-7 cells. Kind of assay: MTT cytotoxicity assay, MCF-7. The assay is classed as cell-based. The note with it: Homo sapiens, MCF7, 48 h, read-out: IC50 MCF-7.
For assay [2], the system named is MCF-7 cells. The assay can be described thus: Cell cycle analysis. Type of assay: cell-based, human. In a few lines:
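MCF-7 cells were exposed for 48 h, harvested by trypsinization and washed twice in PBS. Fixed in ice-cold 60% (w/w) ethanol at 4 °C for 12 h, then rewashed in PBS. Stained 30 min in buffer with RNase and propidium iodide. Flow cytometry gave the % of cells in G1, S and G2, with untreated MCF-7 as control.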

In assay [3] the test system is MCF-7 cells. Kind of assay: Annexin V-FITC/PI apoptosis assay. To be noted: MCF-7, 48 h at IC50. The assay is classed as cell-based, human. In a few lines:
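Treated MCF-7 cells for 48 h, then trypsinized and washed in PBS. Stained with annexin V-FITC plus propidium iodide at room temperature in the dark, per kit instructions, then read on a FACScan flow cytometer. Quadrants: upper left necrotic, upper right late apoptotic, lower right early apoptotic, lower left living. Untreated MCF-7 served as control.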

For a further assay, the system named is Bax. Kind of assay: Bax level by ELISA in treated MCF-7 cells. The assay is classed as cell-based, human. Background: ELISA stands for enzyme-linked immunosorbent assay.
In another assay the test system is Bcl-2. Kind of assay: Bcl-2 level by ELISA in treated MCF-7 cells. Type of assay: cell-based, human.

On to `Cc1cccc(N=Nc2c(N)nn(-c3ccccn3)c2N)c1` [Compound 2, 1-(2-Pyridinyl)-4-(3-tolyldiazenyl)-1H-pyrazole-3,5-diamine], for which the IC50 against CDK2 is 1.05 ± 0.2 µM.
On CDK2, `CC(=O)c1ccc(N=Nc2c(N)nn(-c3ccccn3)c2N)cc1` [Compound 3, 1-(4-((3,5-Diamino-1-(2-pyridinyl)-1H-pyrazol-4-yl)diazenyl)phenyl)ethan-1-one] registered an IC50 of 1.2 ± 0.15 µM.
With `Nc1nn(-c2ccccn2)c(N)c1N=Nc1ccc(S(=O)(=O)O)cc1` [Compound 4, 4-((3,5-Diamino-1-(2-pyridinyl)-1H-pyrazol-4-yl)diazenyl)benzenesulfonic acid], the IC50 stood at 0.75 ± 0.05 µM at CDK2, 53.8 ± 3.2 µM with HepG2 cells and 48.7 ± 2.8 µM with MCF-7 cells [1].
In the case of `Nc1nn(-c2ccccn2)c(N)c1N=Nc1ccc(C(=O)O)c(O)c1` [Compound 5, 4-((3,5-Diamino-1-(2-pyridinyl)-1H-pyrazol-4-yl)diazenyl)-2-hydroxybenzoic acid], the “CDK2 inhibitory activity relative to roscovitine” value at CDK2 turned out to be 2 fold. Moreover, the results for the half-maximal inhibitory concentration (IC50) at CDK2, with HepG2 cells and with MCF-7 cells [1] were 0.56 ± 0.03 µM, 13.1 ± 1.1 µM and 8.03 ± 0.6 µM, respectively. Besides, the “fold increase in S phase in comparison to control” value in the assay on MCF-7 cells [2] (MCF-7) was determined as 1.2 fold. Besides, the “% S” value in the assay with MCF-7 cells [2] (MCF-7, 48 h at its IC50, control 35.52) came to 41.02%. Also, the “% G1” value in the assay on MCF-7 cells [2] (MCF-7, 48 h at its IC50, control 38.02) is given as 11.98%. For the same compound, the Late apoptosis with MCF-7 cells [3] (control 0.04) was found to be 8.10%. In the assay with MCF-7 cells [3] (control 0.18), this compound showed a Necrosis of 0.02%. In the assay with MCF-7 cells [3] (control 0.43), this compound returned an Early apoptosis of 71.1%. Besides, in the assay on MCF-7 cells [3] (control 0.65), the “Total (apoptosis/necrosis)” value was determined as 79.22. Further, the “Bax/Bcl-2 ratio in comparison with control” value in the assay with Bax is recorded as “approximately 20 fold”. The same compound came in with a Bax in the assay on Bax (control 57.22 ± 0.9) of 369.15 ± 0.7 pg/mL. Besides, in the assay with Bax (relative to control = 1), the “Bax FLD” value stood at 6.45 fold. For the same compound, the “decrease of anti-apoptotic Bcl-2 level in comparison with control” value in the assay with Bcl-2 was 3 fold. This compound also returned a Bcl-2 with Bcl-2 (control 5.31 ± 0.5) of 1.72 ± 0.08 ng/mL. Also, the “Bcl-2 FLD” value in the assay on Bcl-2 (relative to control = 1) is listed as 0.3.
Regarding `NC(N)=NS(=O)(=O)c1ccc(N=Nc2c(N)nn(-c3ccccn3)c2N)cc1` [Compound 6, 4-((3,5-Diamino-1-(2-pyridinyl)-1H-pyrazol-4-yl)diazenyl)-N-(diaminomethylene)benzenesulfonamide], the “CDK2 inhibitory activity relative to roscovitine” value on CDK2 is 2 fold. For the same compound, the figures for the IC50 against CDK2, with HepG2 cells and with MCF-7 cells [1] were 0.46 ± 0.02 µM, 22.8 ± 1.5 µM and 26.1 ± 1.7 µM, respectively.
With `Nc1nn(-c2ccccn2)c(N)c1N=Nc1ccc(N=Nc2ccccc2)cc1` [Compound 7, 4-((4-(Phenyldiazenyl)phenyl)diazenyl)-1-(2-pyridinyl)-1H-pyrazole-3,5-diamine], the IC50 against CDK2 came out at 0.77 ± 0.05 µM; in the assay on HepG2 cells, 67.1 ± 3.5 µM; in the assay on MCF-7 cells [1], 35.1 ± 2.2 µM.
On CDK2, `Nc1nn(-c2ccccn2)c(N)c1N=Nc1cc(Cl)c(Cl)cc1Cl` [Compound 8, 1-(2-Pyridinyl)-4-((2,4,5-trichlorophenyl)diazenyl)-1H-pyrazole-3,5-diamine] came in with an IC50 of 1.46 ± 0.5 µM.
Still for that read-out and setting: for `Nc1nn(-c2ccccn2)c(N)c1N=Nc1cccc([N+](=O)[O-])c1` [Compound 9, 4-((3-Nitrophenyl)diazenyl)-1-(2-pyridinyl)-1H-pyrazole-3,5-diamine] the value was 1.5 ± 0.7 µM.
Regarding `COc1ccc(N=Nc2c(N)nn(-c3ccccn3)c2N)cc1` [Compound 10, 4-((4-Methoxyphenyl)diazenyl)-1-(2-pyridinyl)-1H-pyrazole-3,5-diamine], the concentration for half-maximal inhibition (IC50) is 0.85 ± 0.05 µM on CDK2, 41.6 ± 2.4 µM in the assay on HepG2 cells and 15.4 ± 1.2 µM in the assay with MCF-7 cells [1].
In the case of `Nc1nn(-c2ccccn2)c(N)c1N=Nc1ccccc1Cl` [Compound 11, 4-((2-Chlorophenyl)diazenyl)-1-(2-pyridinyl)-1H-pyrazole-3,5-diamine], on CDK2, the “CDK2 inhibitory activity relative to roscovitine” value worked out at 2 fold. The figures for the IC50 against CDK2, in the assay with HepG2 cells and in the assay on MCF-7 cells [1] were 0.45 ± 0.02 µM, 74.2 ± 3.8 µM and 61.8 ± 3.4 µM, respectively.
For the compound `Nc1nn(-c2ccccn2)c(N)c1N=Nc1nccs1` [Compound 12, 1-(Pyridin-2-yl)-4-(thiazol-2-yldiazenyl)-1H-pyrazole-3,5-diamine], the half-maximal inhibitory concentration (IC50) at CDK2 is 1.24 ± 0.85 µM.
Turning to `COc1cccc2c1C(=O)c1c(O)c3c(c(O)c1C2=O)C[C@@](O)(C(=O)CO)C[C@@H]3O[C@H]1C[C@H](N)[C@H](O)[C@H](C)O1` [DOX, doxorubicin, reference compound], the IC50 with HepG2 cells amounted to 4.5 ± 0.2 µM.
